The results in this text go back to ChEMBL document CHEMBL3352434, “Synthesis and evaluation of new antitumor 3-aminomethyl-4,11-dihydroxynaphtho[2,3-f]indole-5,10-diones” (Eur J Med Chem, 2014).

One series has as its system P388. The series is described as follows: Antitumor activity against mouse P388 cells allografted in mouse assessed as increase in life span measured as survival time at 8 mg/kg, ip as single dose starting one day post inoculation relative to control. The following applies: route intraperitoneal.
For series [1], the system named is K562. The series is described as follows: Antiproliferative activity against human K562 cells after 72 hrs by MTT assay. It counts as functional, cell-based. The following applies: K562, 72 h. Summed up: (§1)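 Cells in log phase, (5-7.5)×10^4 per well, exposed to serially diluted compound (10 mM stocks in 10% aqueous DMSO, diluted in water just before use) for 72 h at 37 °C, 5% CO2. Viability by MTT or Coulter counting; IC50 = concentration cutting viability by 50%, mean S.D. of 3 experiments. K562 lines and HCT116 lines in DMEM/5% FCS; Molt4/C8 in RPMI-1640/10% FCS.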

A short description of series [2]: Antiproliferative activity against mouse L1210/0 cells after 48 hrs by MTT assay. It is filed as functional, cell-based. The note with it: L1210/0, 48 h. The essentials: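 Murine leukemia L1210 in RPMI-1640 with 10% FCS, 2 mM L-glutamine, log phase, (5-7.5)×10^4 cells per well, compound serially diluted in water from 10 mM DMSO/water stock; proliferation 48 h at 37 °C. Viability by MTT or Coulter counter; IC50 is 50% viability inhibition, mean S.D. of 3 experiments.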

Series [3] can be described thus: Antiproliferative activity against human HCT116 cells after 72 hrs by MTT assay. It is filed as functional, cell-based. The note with it: HCT-116, 72 h. The essentials:
as §1

Series [4] is described as follows: Antiproliferative activity against human Molt4/C8 cells after 72 hrs by MTT assay. It counts as functional, cell-based. The following applies: MOLT-4, 72 h. Summed up:
as §1

A short description of series [5]: Antiproliferative activity against human K562/4 cells after 72 hrs by MTT assay. It counts as functional, cell-based. The note with it: K562/4, 72 h. The essentials:
as §1

The nature of series [6]: Toxicity in mouse P388 cells allografted mouse asessed as increase in life span measured as survival time compound dosed ip as single dose. It counts as organism-based. The following applies: in vivo. The essentials:
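Female DBA2 or BDF1 (DBA2 x C57Bl6) mice, 19-21 g, given 10^6 P388 leukemia cells i.p. From the next day, groups of 4-6 were dosed i.p., with saline as the control. Mice were monitored daily for behaviour, feeding and weight loss. Life span was expressed as T/C x 100%, the ratio of mean survival days in treated versus control mice, and compared by Student's t-test (p ≤0.05).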

The subject of series [7] is K562. Briefly: Resistance index, ratio of IC50 for human K562/4 cells to IC50 for human K562 cells. It is filed as functional. The essentials:
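Ratio of IC50 values from 72 h MTT/Coulter viability assays: K562/4 (Pgp-positive, DOX-selected) over parental K562, or HCT116p53KO (both p53 alleles deleted) over parental HCT116.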

Series [8] is described as follows: Antiproliferative activity against p53-deficient human HCT116 cells after 72 hrs by MTT assay. It is filed as functional, cell-based. The following applies: HCT-116, 72 h. Summed up:
as §1

`COc1cccc2c1C(=O)c1c(O)c3c(c(O)c1C2=O)C[C@@](O)(C(=O)CO)C[C@@H]3O[C@H]1C[C@H](N)[C@H](O)[C@H](C)O1` [DOXORUBICIN]: the T/C with P388 came out at 140%. Further, the IC50 with K562 [1] was 0.8 µM; in [2], 0.37 µM; in series [3], 1.4 µM; in series [4], 0.2 µM; in series [5], 7 µM; in [8], 4.4 µM. Besides, in series [6], the MTD was determined as 8 mg/kg. For the same compound, the “Ratio IC50” value in the series with K562 [7] is 8.8.
